From ChEMBL document CHEMBL4393718, “Synthesis, biological evaluation and computational study of novel isoniazid containing 4H-Pyrimido[2,1-b]benzothiazoles derivatives” (2019)
Converted amounts (≈) assume the structure as drawn.

Columns and labels:
Type in all cases: functional
[1] = tested on: Klebsiella aerogenes; test: Antimicrobial activity against Enterobacter aerogenes MTCC 8558 incubated for 24 hrs by well diffusion method
Method in brief: (§1)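 Well diffusion assay on nutrient agar plates. The read-out is the mean inhibition zone diameter in mm.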

[2] = tested on: Klebsiella aerogenes; test: Activity index, ratio of IZ for test compound to IZ for streptomycin for antimicrobial activity against Enterobacter aerogenes MTCC 8558 incubated for 24 hrs by well diffusion method
Method in brief: (§2)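 Well diffusion on nutrient agar plates. The activity index is the mean inhibition zone of the derivative divided by the inhibition zone of the standard antibiotic.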

[3] = tested on: Escherichia coli; test: Antimicrobial activity against Escherichia coli MTCC 1610 incubated for 24 hrs by well diffusion method; method in brief: as §1
[4] = tested on: Escherichia coli; test: Activity index, ratio of IZ for test compound to IZ for streptomycin for antimicrobial activity against Escherichia coli MTCC 1610 incubated for 24 hrs by well diffusion method; method in brief: as §2
[5] = tested on: Micrococcus luteus; test: Antimicrobial activity against Micrococcus luteus MTCC 11948 incubated for 24 hrs by well diffusion method; method in brief: as §1
[6] = tested on: Micrococcus luteus; test: Activity index, ratio of IZ for test compound to IZ for streptomycin for antimicrobial activity against Micrococcus luteus MTCC 11948 incubated for 24 hrs by well diffusion method; method in brief: as §2
[7] = tested on: Bacillus cereus; test: Antimicrobial activity against Bacillus cereus MTCC 8558 incubated for 24 hrs by well diffusion method; method in brief: as §1
[8] = tested on: Bacillus cereus; test: Activity index, ratio of IZ for test compound to IZ for streptomycin for antimicrobial activity against Bacillus cereus MTCC 8558 incubated for 24 hrs by well diffusion method; method in brief: as §2
[9] = tested on: Mycobacterium tuberculosis; test: Antitubercular activity against Mycobacterium tuberculosis H37Rv assessed as viable colony forming unit at 1000 ug/ml incubated for 42 days by Lowensteine-Jensen method (reference value: 123 CFU)
[10] = tested on: Mycobacterium tuberculosis; test: Antitubercular activity against Mycobacterium tuberculosis H37Rv assessed as reduction in viable colony forming unit at 1000 ug/ml incubated for 42 days by Lowensteine-Jensen method relative to control
Method in brief: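 H37Rv cultured on Lowenstein-Jensen medium with compound or untreated control; colony forming units counted on the L-J medium. Percent inhibition = (Cc − Ct)/Cc × 100, where c is control and t is test.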

[11] = tested on: Mycobacterium tuberculosis; test: Antitubercular activity against Mycobacterium tuberculosis H37Rv incubated for 42 days by Lowensteine-Jensen method

Structure (SMILES): CCOc1ccc2c(c1)SC1=NC(C)=C(C(=O)NNC(=O)c3ccncc3)C(c3ccccn3)N12 (stereo unspecified)
- inhibition zone (IZ) [1]: 25 mm
- Activity_index [2]: 1.042
- inhibition zone (IZ) [3]: 13 mm
- Activity_index [4]: 0.542
- inhibition zone (IZ) [5]: 23 mm
- Activity_index [6]: 0.958
- inhibition zone (IZ) [7]: 18 mm
- Activity_index [8]: 0.75
- Activity [9]: 45 CFU
- inhibition at 1000 µg/mL [10]: 63.4%
- MIC [11]: 62.5 µg/mL (≈ 128 µM)

Structure (SMILES): CC1=C(C(=O)NNC(=O)c2ccncc2)C(c2ccccn2)N2C(=N1)Sc1cc(C)ccc12 (stereo unspecified)
- inhibition zone (IZ) [1]: 15 mm
- Activity_index [2]: 0.625
- inhibition zone (IZ) [3]: 21 mm
- Activity_index [4]: 0.875
- inhibition zone (IZ) [5]: 19 mm
- Activity_index [6]: 0.792
- inhibition zone (IZ) [7]: 19 mm
- Activity_index [8]: 0.792
- Activity [9]: 56 CFU
- inhibition at 1000 µg/mL [10]: 54.5%
- MIC [11]: 500 µg/mL (≈ 1100 µM)

Structure (SMILES): CC1=C(C(=O)NNC(=O)c2ccncc2)C(c2ccccn2)N2C(=N1)Sc1cccc(C)c12 (stereo unspecified)
- inhibition zone (IZ) [1]: 23 mm
- Activity_index [2]: 0.958
- inhibition zone (IZ) [3]: 17 mm
- Activity_index [4]: 0.708
- inhibition zone (IZ) [5]: 23 mm
- Activity_index [6]: 0.958
- inhibition zone (IZ) [7]: 23 mm
- Activity_index [8]: 0.958
- Activity [9]: 65 CFU
- inhibition at 1000 µg/mL [10]: 47.1%
- MIC [11]: 1000 µg/mL (≈ 2190 µM)

Structure (SMILES): CC1=C(C(=O)NNC(=O)c2ccncc2)C(c2ccccn2)N2C(=N1)Sc1cc(C)c(C)cc12 (stereo unspecified)
- inhibition zone (IZ) [1]: 19 mm
- Activity_index [2]: 0.792
- inhibition zone (IZ) [3]: 15 mm
- Activity_index [4]: 0.625
- inhibition zone (IZ) [5]: 19 mm
- Activity_index [6]: 0.792
- inhibition zone (IZ) [7]: 19 mm
- Activity_index [8]: 0.792
- Activity [9]: 22 CFU
- inhibition at 1000 µg/mL [10]: 82.1%
- MIC [11]: 12.5 µg/mL (≈ 26.6 µM)

Structure (SMILES): CC1=C(C(=O)NNC(=O)c2ccncc2)C(c2ccccn2)N2C(=N1)Sc1cc([N+](=O)[O-])ccc12 (stereo unspecified)
- inhibition zone (IZ) [1]: 17 mm
- Activity_index [2]: 0.708
- inhibition zone (IZ) [3]: 16 mm
- Activity_index [4]: 0.667
- inhibition zone (IZ) [5]: 14 mm
- Activity_index [6]: 0.583
- inhibition zone (IZ) [7]: 24 mm
- Activity_index [8]: 1
- Activity [9]: 53 CFU
- inhibition at 1000 µg/mL [10]: 56.9%
- MIC [11]: 250 µg/mL (≈ 513 µM)

Structure (SMILES): CC1=C(C(=O)NNC(=O)c2ccncc2)C(c2ccccn2)N2C(=N1)Sc1cc(Cl)ccc12 (stereo unspecified)
- inhibition zone (IZ) [1]: 16 mm
- Activity_index [2]: 0.667
- inhibition zone (IZ) [3]: 18 mm
- Activity_index [4]: 0.75
- inhibition zone (IZ) [5]: 16 mm
- Activity_index [6]: 0.667
- inhibition zone (IZ) [7]: 17 mm
- Activity_index [8]: 0.708
- Activity [9]: 35 CFU
- inhibition at 1000 µg/mL [10]: 71.5%
- MIC [11]: 125 µg/mL (≈ 262 µM)

Structure (SMILES): CC1=C(C(=O)NNC(=O)c2ccncc2)C(c2ccccn2)N2C(=N1)Sc1cc(Br)ccc12 (stereo unspecified)
- inhibition zone (IZ) [1]: 20 mm
- Activity_index [2]: 0.833
- inhibition zone (IZ) [3]: 19 mm
- Activity_index [4]: 0.792
- inhibition zone (IZ) [5]: 15 mm
- Activity_index [6]: 0.625
- inhibition zone (IZ) [7]: 18 mm
- Activity_index [8]: 0.75
- Activity [9]: 33 CFU
- inhibition at 1000 µg/mL [10]: 73.2%
- MIC [11]: 62.5 µg/mL (≈ 120 µM)

Structure (SMILES): COc1cccc2c1N1C(=NC(C)=C(C(=O)NNC(=O)c3ccncc3)C1c1ccccn1)S2 (stereo unspecified)
- inhibition zone (IZ) [1]: 23 mm
- Activity_index [2]: 0.958
- inhibition zone (IZ) [3]: 17 mm
- Activity_index [4]: 0.708
- inhibition zone (IZ) [5]: 17 mm
- Activity_index [6]: 0.708
- inhibition zone (IZ) [7]: 26 mm
- Activity_index [8]: 1.083
- Activity [9]: 61 CFU
- inhibition at 1000 µg/mL [10]: 50.4%
- MIC [11]: 125 µg/mL (≈ 265 µM)

Structure (SMILES): CC1=C(C(=O)NNC(=O)c2ccncc2)C(c2ccccn2)N2C(=N1)Sc1cc(OC(F)(F)F)ccc12 (stereo unspecified)
- inhibition zone (IZ) [1]: 22 mm
- Activity_index [2]: 0.917
- inhibition zone (IZ) [3]: 19 mm
- Activity_index [4]: 0.792
- inhibition zone (IZ) [5]: 18 mm
- Activity_index [6]: 0.75
- inhibition zone (IZ) [7]: 19 mm
- Activity_index [8]: 0.792
- Activity [9]: 25 CFU
- inhibition at 1000 µg/mL [10]: 79.7%
- MIC [11]: 6.25 µg/mL (≈ 11.9 µM)

Structure (SMILES): CC1=C(C(=O)NNC(=O)c2ccncc2)C(c2ccccn2)N2C(=N1)Sc1cccc(Cl)c12 (stereo unspecified)
- inhibition zone (IZ) [1]: 18 mm
- Activity_index [2]: 0.75
- inhibition zone (IZ) [3]: 22 mm
- Activity_index [4]: 0.917
- inhibition zone (IZ) [5]: 17 mm
- Activity_index [6]: 0.708
- inhibition zone (IZ) [7]: 16 mm
- Activity_index [8]: 0.667
- Activity [9]: 23 CFU
- inhibition at 1000 µg/mL [10]: 81.3%
- MIC [11]: 50 µg/mL (≈ 105 µM)

Structure (SMILES): CC1=C(C(=O)NNC(=O)c2ccncc2)C(c2ccccn2)N2C(=N1)Sc1ccccc12 (stereo unspecified)
- inhibition zone (IZ) [1]: 19 mm
- Activity_index [2]: 0.792
- inhibition zone (IZ) [3]: 13 mm
- Activity_index [4]: 0.542
- inhibition zone (IZ) [5]: 20 mm
- Activity_index [6]: 0.833
- inhibition zone (IZ) [7]: 22 mm
- Activity_index [8]: 0.917
- Activity [9]: 37 CFU
- inhibition at 1000 µg/mL [10]: 69.9%
- MIC [11]: 125 µg/mL (≈ 282 µM)

Structure (SMILES): CC1=C(C(=O)NNC(=O)c2ccncc2)C(c2ccccn2)N2C(=N1)Sc1cc(F)ccc12 (stereo unspecified)
- inhibition zone (IZ) [1]: 19 mm
- Activity_index [2]: 0.792
- inhibition zone (IZ) [3]: 24 mm
- Activity_index [4]: 1
- inhibition zone (IZ) [5]: 19 mm
- Activity_index [6]: 0.792
- inhibition zone (IZ) [7]: 12 mm
- Activity_index [8]: 0.5
- Activity [9]: 24 CFU
- inhibition at 1000 µg/mL [10]: 80.5%
- MIC [11]: 25 µg/mL (≈ 54.3 µM)

Structure (SMILES): COc1ccc2c(c1)SC1=NC(C)=C(C(=O)NNC(=O)c3ccncc3)C(c3ccccn3)N12 (stereo unspecified)
- inhibition zone (IZ) [1]: 22 mm
- Activity_index [2]: 0.917
- inhibition zone (IZ) [3]: 15 mm
- Activity_index [4]: 0.625
- inhibition zone (IZ) [5]: 22 mm
- Activity_index [6]: 0.917
- inhibition zone (IZ) [7]: 15 mm
- Activity_index [8]: 0.625
- Activity [9]: 62 CFU
- inhibition at 1000 µg/mL [10]: 49.6%
- MIC [11]: 500 µg/mL (≈ 1060 µM)

Structure (SMILES): CC1=C(C(=O)NNC(=O)c2ccncc2)C(c2ccccn2)N2C(=N1)Sc1cc(O)ccc12 (stereo unspecified)
- inhibition zone (IZ) [1]: 20 mm
- Activity_index [2]: 0.833
- inhibition zone (IZ) [3]: 24 mm
- Activity_index [4]: 1
- inhibition zone (IZ) [5]: 16 mm
- Activity_index [6]: 0.667
- inhibition zone (IZ) [7]: 24 mm
- Activity_index [8]: 1
- Activity [9]: 39 CFU
- inhibition at 1000 µg/mL [10]: 68.3%
- MIC [11]: 100 µg/mL (≈ 218 µM)

Structure (SMILES): NNC(=O)c1ccncc1 [ISONIAZID]
- Activity [9]: 1 CFU
- inhibition at 1000 µg/mL [10]: 99.2%
- MIC [11]: 0.2 µg/mL (≈ 1.46 µM)

Structure (SMILES): CN[C@@H]1[C@H](O[C@H]2[C@H](O[C@H]3[C@H](O)[C@@H](O)[C@H](N=C(N)N)[C@@H](O)[C@@H]3N=C(N)N)O[C@@H](C)[C@]2(O)C=O)O[C@@H](CO)[C@H](O)[C@H]1O [STREPTOMYCIN]
- inhibition zone (IZ) [1]: 24 mm
- inhibition zone (IZ) [3]: 24 mm
- inhibition zone (IZ) [5]: 24 mm
- inhibition zone (IZ) [7]: 24 mm
